In ChEMBL document CHEMBL4689842, “EUbOPEN Chemogenomics Library wave 1” (2021):

Tested on: Fibroblast
Assay: Multiplex assay against human fibroblast
Format: toxicity, cell-based
Outline: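 With compound added, live cells were imaged on a CQ1 microscope at 37°C and 5% CO2; staining with Hoechst33342, BioTracker Green Microtubule Cytoskeleton Dye, MitoTracker Red and Annexin V Alexa Fluor 680 had been done at seeding. The CellPathfinder machine-learning gating scheme split cells into Hoechst high-intensity objects or normal cells, normal cells into healthy, pyknosed or fragmented nuclei, and pyknosed cells into mitotic or apoptotic. The tubulin, mitochondrial-mass and membrane-permeability phenotypes are per cents of healthy-nucleus cells.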

[1] = 12 h, 1 µM, compound concentration 1 uM, replicate 1
[2] = 12 h, 1 µM, compound concentration 1 uM, replicate 2
[3] = 12 h, 10 µM, compound concentration 10 uM, replicate 1
[4] = 12 h, 10 µM, compound concentration 10 uM, replicate 2
[5] = 24 h, 1 µM, compound concentration 1 uM, replicate 1
[6] = 24 h, 1 µM, compound concentration 1 uM, replicate 2
[7] = 24 h, 10 µM, compound concentration 10 uM, replicate 1
[8] = 24 h, 10 µM, compound concentration 10 uM, replicate 2
[9] = 48 h, 1 µM, compound concentration 1 uM, replicate 1
[10] = 48 h, 1 µM, compound concentration 1 uM, replicate 2
[11] = 48 h, 10 µM, compound concentration 10 uM, replicate 1
[12] = 48 h, 10 µM, compound concentration 10 uM, replicate 2

CCOc1cc(C(=O)N2CCC(N3CCN(C)CC3)CC2)ccc1Nc1ncc2c(n1)N(C1CCCC1)c1ccccc1C(=O)N2C
Population Apoptotic (%) [1]: 57% | Population Fragmented Nuclei (%) [1]: 27% | Population Healthy Nuclei (%) [1]: 42% | Population Hoechst High Intensity Objects (%) [1]: 13% | Population Membrane Permeable-Phenotype (%) [1]: 19% | Population Mitochondria Different-Phenotype (%) [1]: 27% | Population Mitotic Cells (%) [1]: 42% | Population Normal (%) [1]: 86% | Population Pyknosed Nuclei (%) [1]: 30% | Population Tubulin-Different-Phenotype (%) [1]: 60% | Total Cell Count [1]: 200 | Population Apoptotic (%) [2]: 75% | Population Fragmented Nuclei (%) [2]: 6% | Population Healthy Nuclei (%) [2]: 80% | Population Hoechst High Intensity Objects (%) [2]: 10% | Population Membrane Permeable-Phenotype (%) [2]: 4% | Population Mitochondria Different-Phenotype (%) [2]: 76% | Population Mitotic Cells (%) [2]: 25% | Population Normal (%) [2]: 89% | Population Pyknosed Nuclei (%) [2]: 12% | Population Tubulin-Different-Phenotype (%) [2]: 48% | Total Cell Count [2]: 67 | Population Apoptotic (%) [3]: 58% | Population Fragmented Nuclei (%) [3]: 30% | Population Healthy Nuclei (%) [3]: 44% | Population Hoechst High Intensity Objects (%) [3]: 19% | Population Membrane Permeable-Phenotype (%) [3]: 20% | Population Mitochondria Different-Phenotype (%) [3]: 56% | Population Mitotic Cells (%) [3]: 41% | Population Normal (%) [3]: 80% | Population Pyknosed Nuclei (%) [3]: 25% | Population Tubulin-Different-Phenotype (%) [3]: 86% | Total Cell Count [3]: 84 | Population Apoptotic (%) [4]: 92% | Population Fragmented Nuclei (%) [4]: 21% | Population Healthy Nuclei (%) [4]: 50% | Population Hoechst High Intensity Objects (%) [4]: 6% | Population Membrane Permeable-Phenotype (%) [4]: 93% | Population Mitochondria Different-Phenotype (%) [4]: 97% | Population Mitotic Cells (%) [4]: 7% | Population Normal (%) [4]: 93% | Population Pyknosed Nuclei (%) [4]: 27% | Population Tubulin-Different-Phenotype (%) [4]: 100% | Total Cell Count [4]: 69 | Population Apoptotic (%) [5]: 62% | Population Fragmented Nuclei (%) [5]: 29% | Population Healthy Nuclei (%) [5]: 49% | Population Hoechst High Intensity Objects (%) [5]: 11% | Population Membrane Permeable-Phenotype (%) [5]: 12% | Population Mitochondria Different-Phenotype (%) [5]: 17% | Population Mitotic Cells (%) [5]: 37% | Population Normal (%) [5]: 88% | Population Pyknosed Nuclei (%) [5]: 20% | Population Tubulin-Different-Phenotype (%) [5]: 42% | Total Cell Count [5]: 205 | Population Apoptotic (%) [6]: 22% | Population Fragmented Nuclei (%) [6]: 16% | Population Healthy Nuclei (%) [6]: 72% | Population Hoechst High Intensity Objects (%) [6]: 5% | Population Membrane Permeable-Phenotype (%) [6]: 5% | Population Mitochondria Different-Phenotype (%) [6]: 65% | Population Mitotic Cells (%) [6]: 77% | Population Normal (%) [6]: 94% | Population Pyknosed Nuclei (%) [6]: 11% | Population Tubulin-Different-Phenotype (%) [6]: 27% | Total Cell Count [6]: 71 | Population Apoptotic (%) [7]: 76% | Population Fragmented Nuclei (%) [7]: 41% | Population Healthy Nuclei (%) [7]: 26% | Population Hoechst High Intensity Objects (%) [7]: 28% | Population Membrane Permeable-Phenotype (%) [7]: 21% | Population Mitochondria Different-Phenotype (%) [7]: 85% | Population Mitotic Cells (%) [7]: 23% | Population Normal (%) [7]: 71% | Population Pyknosed Nuclei (%) [7]: 32% | Population Tubulin-Different-Phenotype (%) [7]: 92% | Total Cell Count [7]: 74 | Population Apoptotic (%) [8]: 88% | Population Fragmented Nuclei (%) [8]: 10% | Population Healthy Nuclei (%) [8]: 30% | Population Hoechst High Intensity Objects (%) [8]: 11% | Population Membrane Permeable-Phenotype (%) [8]: 100% | Population Mitochondria Different-Phenotype (%) [8]: 96% | Population Mitotic Cells (%) [8]: 11% | Population Normal (%) [8]: 88% | Population Pyknosed Nuclei (%) [8]: 59% | Population Tubulin-Different-Phenotype (%) [8]: 100% | Total Cell Count [8]: 85 | Population Apoptotic (%) [9]: 78% | Population Fragmented Nuclei (%) [9]: 37% | Population Healthy Nuclei (%) [9]: 51% | Population Hoechst High Intensity Objects (%) [9]: 15% | Population Membrane Permeable-Phenotype (%) [9]: 13% | Population Mitochondria Different-Phenotype (%) [9]: 8% | Population Mitotic Cells (%) [9]: 21% | Population Normal (%) [9]: 84% | Population Pyknosed Nuclei (%) [9]: 10% | Population Tubulin-Different-Phenotype (%) [9]: 43% | Total Cell Count [9]: 213 | Population Apoptotic (%) [10]: 100% | Population Fragmented Nuclei (%) [10]: 29% | Population Healthy Nuclei (%) [10]: 67% | Population Hoechst High Intensity Objects (%) [10]: 18% | Population Membrane Permeable-Phenotype (%) [10]: 14% | Population Mitochondria Different-Phenotype (%) [10]: 20% | Population Mitotic Cells (%) [10]: 0% | Population Normal (%) [10]: 81% | Population Pyknosed Nuclei (%) [10]: 3% | Population Tubulin-Different-Phenotype (%) [10]: 63% | Total Cell Count [10]: 116 | Population Apoptotic (%) [11]: 88% | Population Fragmented Nuclei (%) [11]: 35% | Population Healthy Nuclei (%) [11]: 26% | Population Hoechst High Intensity Objects (%) [11]: 25% | Population Membrane Permeable-Phenotype (%) [11]: 33% | Population Mitochondria Different-Phenotype (%) [11]: 41% | Population Mitotic Cells (%) [11]: 11% | Population Normal (%) [11]: 75% | Population Pyknosed Nuclei (%) [11]: 37% | Population Tubulin-Different-Phenotype (%) [11]: 66% | Total Cell Count [11]: 60 | Population Apoptotic (%) [12]: 93% | Population Fragmented Nuclei (%) [12]: 34% | Population Healthy Nuclei (%) [12]: 46% | Population Hoechst High Intensity Objects (%) [12]: 32% | Population Membrane Permeable-Phenotype (%) [12]: 5% | Population Mitochondria Different-Phenotype (%) [12]: 78% | Population Mitotic Cells (%) [12]: 6% | Population Normal (%) [12]: 67% | Population Pyknosed Nuclei (%) [12]: 18% | Population Tubulin-Different-Phenotype (%) [12]: 89% | Total Cell Count [12]: 120
